Measurements as given in PMC9178606 (ACS Omega, 2022).
Values belong to the compound of their own block, whether it stands above or below them.

Tests used:
α-amylase = target: T1, α-amylase (Homo sapiens, UniProt P04746); test: In vitro α-amylase inhibitory activity; assay type: biochemical
T1 sequence (P04746 16-511): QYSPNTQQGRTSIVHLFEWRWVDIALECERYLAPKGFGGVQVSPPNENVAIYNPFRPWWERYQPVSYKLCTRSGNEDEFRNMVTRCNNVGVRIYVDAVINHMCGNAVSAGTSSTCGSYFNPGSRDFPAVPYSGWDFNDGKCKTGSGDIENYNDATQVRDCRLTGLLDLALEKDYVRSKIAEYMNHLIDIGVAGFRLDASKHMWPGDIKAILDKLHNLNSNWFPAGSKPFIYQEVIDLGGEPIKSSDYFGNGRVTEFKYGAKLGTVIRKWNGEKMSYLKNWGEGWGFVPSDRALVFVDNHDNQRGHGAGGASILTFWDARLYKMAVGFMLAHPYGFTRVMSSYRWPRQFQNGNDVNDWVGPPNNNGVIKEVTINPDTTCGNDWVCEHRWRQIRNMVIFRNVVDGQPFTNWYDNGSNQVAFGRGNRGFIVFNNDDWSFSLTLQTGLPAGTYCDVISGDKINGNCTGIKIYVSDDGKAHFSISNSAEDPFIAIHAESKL
In short: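 Labtest amylase substrate (diluted 1:1 in water) added; first read at 620 nm after 8 min. Final read after another 5 min at 37 °C. Inhibition calculated from the change between initial and final absorbance relative to control; IC50 from standard curve.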

collagenase = test: Anti-proteases assay; assay type: biochemical; settings: mean of two determinations ± SD
In short: (§1)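 Enzyme preincubated with test compound (5−75 μg/mL) for 15 min at 37 °C, then 1% casein substrate added for 30 min at 37 °C. Reaction stopped with 5% trichloroacetic acid and centrifuged (12,000 rpm, 15 min). Filtrate absorbance read at 280 nm. Percent inhibition taken against control; IC50 from standard curve. Protease inhibitor cocktail was the positive control.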

hsPLA2-G-X = target: T2, hsPLA2-G-X (Homo sapiens, UniProt O15496); test: Anti-phospholipases colorimetric assay, hsPLA2-G-X; assay type: biochemical
T2 sequence (O15496 43-165): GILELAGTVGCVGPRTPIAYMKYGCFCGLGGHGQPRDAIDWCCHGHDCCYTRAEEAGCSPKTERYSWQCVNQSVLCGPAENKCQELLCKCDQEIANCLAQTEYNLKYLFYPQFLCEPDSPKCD
In short: (§2)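 Test compound solutions (5−50 μg/mL) mixed with hsPLA2 solution (20 μg/mL, stock) and held 20 min at room temperature. Substrate added: 3.5 mM lecithin, 10 mM CaCl2, 3 mM sodium taurodeoxycholate, 100 mM NaCl, 0.055 mM phenol red, pH 7.6. Hydrolysis followed at 558 nm for 5 min. Percent inhibition taken against a no-compound control; IC50 from standard calibration curves.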

LoVo cells = test: Cytotoxicity assay; assay type: cell-based; settings: Homo sapiens, 24 h; for viability at 200 µg/mL: read-out: % of Viable cells, LoVo cell line of CRC; for IC50: read-out: IC50 LoVo cell line of CRC
In short: (§3)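 Cells exposed 24 h at 37 °C in 5% CO2 to test compound (final 25, 50, 75, 100, 200, 400 μg/mL) in DMEM with 10% FBS. Lactate dehydrogenase released into supernatant measured by end-point assay, OD 550 nm. Viability expressed as percent of medium-only control; 0.1% Triton X-100 was the positive control. Single-point viability at 200 μg/mL, mean ± SD (n = 2). IC50 from viability-versus-concentration plot.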

xanthine oxidoreductase = xanthine oxidoreductase (Bos taurus, UniProt P80457); test: In vitro xanthine oxidoreductase inhibitory activity; assay type: biochemical
Chain of xanthine oxidoreductase (P80457 2-1332 limits assumed): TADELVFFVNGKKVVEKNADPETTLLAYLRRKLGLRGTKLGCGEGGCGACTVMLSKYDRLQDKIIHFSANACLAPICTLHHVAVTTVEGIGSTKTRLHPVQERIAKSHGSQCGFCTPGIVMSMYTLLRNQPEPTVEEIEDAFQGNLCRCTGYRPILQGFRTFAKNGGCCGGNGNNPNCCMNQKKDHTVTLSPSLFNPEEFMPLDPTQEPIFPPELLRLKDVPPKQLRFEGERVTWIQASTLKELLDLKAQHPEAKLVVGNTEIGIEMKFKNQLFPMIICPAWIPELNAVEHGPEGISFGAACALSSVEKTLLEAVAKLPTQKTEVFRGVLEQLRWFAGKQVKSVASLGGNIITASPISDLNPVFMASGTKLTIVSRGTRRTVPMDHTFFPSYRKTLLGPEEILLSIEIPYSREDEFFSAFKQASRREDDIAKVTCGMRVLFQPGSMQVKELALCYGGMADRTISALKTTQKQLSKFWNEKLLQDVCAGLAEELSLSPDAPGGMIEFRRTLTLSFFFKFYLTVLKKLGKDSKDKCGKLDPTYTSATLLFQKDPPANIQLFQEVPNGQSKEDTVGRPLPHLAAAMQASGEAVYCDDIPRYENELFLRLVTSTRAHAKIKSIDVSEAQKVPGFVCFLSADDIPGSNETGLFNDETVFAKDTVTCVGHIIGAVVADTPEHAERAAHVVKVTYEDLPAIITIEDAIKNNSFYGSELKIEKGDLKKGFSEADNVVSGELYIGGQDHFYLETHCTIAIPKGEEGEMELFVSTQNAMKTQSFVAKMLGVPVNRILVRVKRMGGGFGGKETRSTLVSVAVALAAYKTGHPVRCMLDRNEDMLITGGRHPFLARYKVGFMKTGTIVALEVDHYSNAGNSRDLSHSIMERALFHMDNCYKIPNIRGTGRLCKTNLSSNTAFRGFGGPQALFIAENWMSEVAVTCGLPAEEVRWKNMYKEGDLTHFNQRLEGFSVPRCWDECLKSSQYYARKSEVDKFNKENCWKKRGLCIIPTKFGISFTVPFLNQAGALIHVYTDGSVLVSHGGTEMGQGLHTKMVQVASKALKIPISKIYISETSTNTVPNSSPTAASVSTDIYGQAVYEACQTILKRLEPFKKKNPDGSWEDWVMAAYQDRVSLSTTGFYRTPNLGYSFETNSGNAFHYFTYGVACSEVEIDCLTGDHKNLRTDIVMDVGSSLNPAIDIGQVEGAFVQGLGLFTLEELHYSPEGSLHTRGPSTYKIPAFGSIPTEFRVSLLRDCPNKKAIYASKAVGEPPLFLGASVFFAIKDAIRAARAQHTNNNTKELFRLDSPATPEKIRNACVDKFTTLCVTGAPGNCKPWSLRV

cathepsin-B = cathepsin-B (Homo sapiens, UniProt P07858); test: Anti-proteases assay; assay type: biochemical
In short: as §1

α-glucosidase = α-glucosidase (Saccharomyces cerevisiae, UniProt P53341); test: In vitro α-glucosidase inhibitory activity; assay type: biochemical, Saccharomyces cereviseae
Chain of α-glucosidase (P53341 whole entry): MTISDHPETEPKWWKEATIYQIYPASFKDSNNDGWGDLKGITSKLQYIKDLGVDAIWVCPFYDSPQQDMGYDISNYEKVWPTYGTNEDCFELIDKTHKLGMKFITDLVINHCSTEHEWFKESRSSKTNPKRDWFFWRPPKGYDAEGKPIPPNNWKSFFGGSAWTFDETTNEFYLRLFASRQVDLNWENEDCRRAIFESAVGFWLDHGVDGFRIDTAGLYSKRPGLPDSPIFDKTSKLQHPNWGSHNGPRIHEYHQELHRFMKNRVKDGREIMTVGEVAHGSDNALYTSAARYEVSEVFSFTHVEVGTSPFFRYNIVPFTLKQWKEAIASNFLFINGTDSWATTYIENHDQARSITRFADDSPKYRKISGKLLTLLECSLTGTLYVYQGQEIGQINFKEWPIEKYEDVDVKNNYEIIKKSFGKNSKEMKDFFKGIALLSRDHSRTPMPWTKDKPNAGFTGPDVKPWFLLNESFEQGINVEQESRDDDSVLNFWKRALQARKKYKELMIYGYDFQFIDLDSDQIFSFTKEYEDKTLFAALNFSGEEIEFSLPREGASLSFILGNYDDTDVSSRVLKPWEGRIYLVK

hsPLA2-G-V = target: T3, hsPLA2-G-V (Homo sapiens, UniProt P39877); test: Anti-phospholipases colorimetric assay, hsPLA2-G-V; assay type: biochemical
T3 sequence (P39877 21-138): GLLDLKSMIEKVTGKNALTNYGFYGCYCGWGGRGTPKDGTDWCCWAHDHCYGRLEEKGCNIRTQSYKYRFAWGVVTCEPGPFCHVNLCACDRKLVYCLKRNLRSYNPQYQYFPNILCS
In short: as §2

HCT-116 cells = test: Cytotoxicity assay; assay type: cell-based; settings: Homo sapiens, HCT-116, 24 h, read-out: IC50 HCT-116 cell line of CRC
In short: as §3

hsPLA2-G-IIA = target: T4, hsPLA2-G-IIA (Homo sapiens, UniProt P14555); test: Anti-phospholipases colorimetric assay, hsPLA2-G-IIA; assay type: biochemical
T4 sequence (P14555 21-144): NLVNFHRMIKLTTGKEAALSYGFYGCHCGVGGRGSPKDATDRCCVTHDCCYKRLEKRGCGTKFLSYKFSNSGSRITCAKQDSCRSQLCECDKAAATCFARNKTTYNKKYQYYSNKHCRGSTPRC

trypsin = target: T5, trypsin (Bos taurus, UniProt P00760); test: Anti-proteases assay; assay type: biochemical
T5 sequence (P00760 24-246): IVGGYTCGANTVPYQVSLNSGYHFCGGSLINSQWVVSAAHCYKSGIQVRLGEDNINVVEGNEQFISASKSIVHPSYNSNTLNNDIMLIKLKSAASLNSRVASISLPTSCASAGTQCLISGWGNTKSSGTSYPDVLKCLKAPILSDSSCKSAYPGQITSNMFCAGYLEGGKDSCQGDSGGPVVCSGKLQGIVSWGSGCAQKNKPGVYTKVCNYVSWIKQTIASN
In short: as §1

thrombin = thrombin (Homo sapiens, UniProt P00734); test: Anti-proteases assay; assay type: biochemical

Compound: COc1cc(/C=N/n2c(C)nc3ccc(C)cc3c2=O)cc([N+](=O)[O-])c1O [Compound 3d, (E)-3-[(4-Hydroxy-3-methoxy-5-nitrobenzylidene)amino]-2,6-dimethylquinazolin-4(3H)-one]
mean IC50 against Collagenase (collagenase): 57.83 ± 2.69 µg/mL
IC50 (hsPLA2-G-X): 21.4 ± 2.31 µM
viability at 200 µg/mL (LoVo cells): 90.5 ± 3.54%
IC50 (α-amylase): 375 ± 11.5 µM

Compound: COc1cc(/C=N/n2c(C)nc3ccc(Br)cc3c2=O)ccc1O [Compound 3g, (E)-6-Bromo-3-[(4-hydroxy-3-methoxybenzylidene)amino]-2-methyl-3H-quinazolin-4-one]
IC50 (hsPLA2-G-X): 14.5 ± 0.92 µM
IC50 (hsPLA2-G-V): 22.3 ± 0.92 µM
viability at 200 µg/mL (LoVo cells): 16.8 ± 0.35%
IC50 (LoVo cells): 206 ± 7.29 µM
IC50 (HCT-116 cells): 285 ± 9.11 µM

Compound: COc1cc(/C=N/n2c(C)nc3ccc(Br)cc3c2=O)ccc1OCc1ccc(Cl)cc1 [Compound 5, (E)-6-Bromo-3-{[4-(4-chlorobenzyloxy)-3-methoxybenzylidene]amino}-2-methyl-3H-quinazolin-4-one]
IC50 (α-amylase): 358 ± 4.95 µM
IC50 (α-glucosidase): 13.7 ± 1.41 µM

Compound: Cc1nc2ccc(Cl)cc2c(=O)n1NC1=NC(=O)CS1 [Compound 8, 6-Chloro-2-methyl-3-(4-oxo-4,5-dihydrothiazol-2-ylamino)-3H-quinazolin-4-one]
IC50 (trypsin): 1.78 µM
IC50 (thrombin): 0.729 µM
viability at 200 µg/mL (LoVo cells): 13.5 ± 0.71%
IC50 (LoVo cells): 319 ± 11.4 µM
IC50 (HCT-116 cells): 449 ± 11.5 µM

Compound: O=c1c2ccccc2[nH]c(=S)n1-c1ccccc1 [Compound 9, 2-Mercapto-3-phenyl-3H-quinazolin-4-one]
IC50 (hsPLA2-G-V): 151 ± 2.12 µM

Compound: O=c1c(O)c(-c2ccc(O)c(O)c2)oc2cc(O)cc(O)c12 [Quercetin, quercetin, reference compound]
IC50 (α-amylase): 407 ± 2.83 µM

Continued, in another order:

IC50 (α-amylase): 264 ± 11 µM
Compound: Cc1nc2ccc(Br)cc2c(=O)n1/N=C/c1ccc(C(=O)O)cc1 [Compound 3b, (E)-4-[(6-Bromo-2-methyl-4-oxo-4H-quinazolin-3-ylimino)methyl]benzoic acid]

IC50 (xanthine oxidoreductase): 7.34 ± 0.33 µM
IC50 (α-amylase): 310 ± 10 µM
IC50 (cathepsin-B): 132 µM
IC50 (α-glucosidase): 12.4 ± 0.83 µM
Compound: COc1ccc2cc(/C=N/n3c(C)nc4ccc(Br)cc4c3=O)ccc2c1 [Compound 3f, (E)-6-Bromo-3-[((6-methoxynaphthalen-2-yl)methylene)amino]-2-methylquinazolin-4(3H)-one]
viability at 200 µg/mL (LoVo cells): 58 ± 4.24%

IC50 (cathepsin-B): 31.5 µM
IC50 (hsPLA2-G-IIA): 127 ± 2.12 µM
Compound: Cc1nc2ccc(Cl)cc2c(=O)n1NC(=O)CCl [Compound 7b, 2-Chloro-N-(6-chloro-2-methyl-4-oxo-4H-quinazolin-3-yl)acetamide]

IC50 (hsPLA2-G-V): 14.7 ± 0.42 µM
IC50 (hsPLA2-G-IIA): 13.8 ± 2.12 µM
Compound: Cc1nc2ccccc2c(=O)n1NC(=O)CSc1nc2ccccc2c(=O)n1-c1ccccc1 [Compound 10, N-(2-Methyl-4-oxo-4H-quinazolin-3-yl)-2-(4-oxo-3-phenyl-3,4-dihydroquinazolin-2-ylsulfanyl)acetamide]
viability at 200 µg/mL (LoVo cells): 22 ± 1.41%
IC50 (LoVo cells): 273 ± 9.04 µM
IC50 (HCT-116 cells): 230 ± 9.04 µM

IC50 (α-amylase): 401 ± 6.36 µM
Compound: COc1cc(NCC(=O)Nn2c(C)nc3ccc(Cl)cc3c2=O)cc(OC)c1OC [Compound 12, N-(6-Chloro-2-methyl-4-oxo-4H-quinazolin-3-yl)-2-(3,4,5-trimethoxyphenylamino)acetamide]
